MPTP inh – blocks calcium-induced mitochondrial swelling; isolated mouse mitochondria, Ca2+ swelling absorbance, 30 min; hit rate 1.4% among 360,000; inhibition, % at 10 µM;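 active = inhibition of 50% or more, scaled per plate between neutral and stimulator controls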
procasp7 counter – counter-screen: procaspase-7 (human) activation | hit rate 0.093% among 330,000 | P55210 | activation, % at 8.5 µM | recombinant procaspase-7, Ac-DEVD-pNA absorbance 405 nm; D23A/D198A/D206A triple mutant, cannot self-cleave; scale: DMSO 0, 5 µM enzyme 100 | AID 463210;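 active = percent activation above the screen-wide mean plus 3 SD, cut at about 25% in these data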
Target sequence (P55210 whole entry D23A/D198A/D206A): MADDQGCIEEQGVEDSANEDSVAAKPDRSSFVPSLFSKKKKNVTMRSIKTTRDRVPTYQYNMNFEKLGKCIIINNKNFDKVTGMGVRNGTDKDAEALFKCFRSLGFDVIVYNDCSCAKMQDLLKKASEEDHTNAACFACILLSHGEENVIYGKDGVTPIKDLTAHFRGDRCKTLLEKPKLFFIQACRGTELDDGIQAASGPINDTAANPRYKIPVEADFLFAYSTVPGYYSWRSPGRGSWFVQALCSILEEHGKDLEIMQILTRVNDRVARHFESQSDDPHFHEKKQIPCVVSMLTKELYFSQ
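Assay system – Uncleavable procaspase-7 mutant enzyme · Quantity – 2 µM procaspase-7 mutant as dispensed · Times – 1 h preincubation, 2 h reaction · Dosing – single nominal 8.5 µM compound dose, 0.8% DMSO final · Buffer or medium – Zinc-free 50 mM HEPES buffer, pH 7.4, with NaCl and Triton X-100 · Detection – Epi-absorbance of released pNA at 405 nm, two timepoints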
proCasp3 act – activators of human procaspase-3 | activation, % at 8.5 µM | P42574 | recombinant procaspase-3 D3A, Ac-DEVD-pNA absorbance 405 nm | AID 463141 | hit rate 0.11% among 330,000;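 active = activation above the mean of all tested compounds plus 3 SD, cut at about 21% in these data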
Target sequence (P42574 whole entry D9A/D28A/D175A): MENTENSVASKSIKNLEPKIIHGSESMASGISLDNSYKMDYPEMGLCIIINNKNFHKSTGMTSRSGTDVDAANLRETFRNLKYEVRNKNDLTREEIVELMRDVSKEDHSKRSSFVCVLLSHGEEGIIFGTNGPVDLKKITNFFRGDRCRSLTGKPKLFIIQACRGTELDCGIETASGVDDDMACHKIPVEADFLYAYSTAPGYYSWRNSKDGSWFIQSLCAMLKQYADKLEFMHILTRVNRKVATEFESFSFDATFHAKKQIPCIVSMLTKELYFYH
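Evaluation: percent activation relative to control range; Material: Procaspase-3 D3A mutant, all three cleavage aspartates alanine; Compound: single dose, 8.5 µM nominal compound, 0.8% DMSO; Replication: one well per compound; Signal: absorbance at 405 nm, 0 and 120 min; Schedule: 1 h preincubation plus 2 h reaction at 25 °C.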
GRIN3A LBD mod – NR3A (human) ligand-binding domain modulation; NR3A LBD differential scanning fluorimetry, Tm shift; 0% = protein alone, 100% = glycine-bound protein; Tm shift relative to glycine control, % at 25 µM; hit rate 2.5% among 340,000; AID 1259313;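 active = melting temperature shift of at least 10% of the positive control shift, at one fixed dose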
aDG glyco act – increases alpha dystroglycan glycosylation; hit rate 0.22% among 360,000; activation, % at 10 µM; Pro5-aDG cells, alpha-DG glycosylation AlphaScreen (IIH6); 0% Pro5, 100% B10-LARGE cell signal;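 active = activation of at least 8% versus controls, or a plate z-score of at least 8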;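 note: Pro5 are CHO cells carrying HIG-tagged alpha-DG that lacks glycosylation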
Numbers stand for hits; i = inactive; nt = not tested or not shown. In the library only some 3.7% were active in any assay of this set; here they are far more common.

SMILES	MPTP inh	procasp7 counter	proCasp3 act	GRIN3A LBD mod	aDG glyco act
CC1C(=O)N(Cc2cn(CCC3OCCCO3)nn2)CCS(=O)(=O)N1Cc1ccc(-c2ccncc2)cc1 (configuration not stated)	i	nt	nt	nt	i
COc1cccc(C(=O)Nc2ccc(-c3nc4ccccc4o3)c(O)c2)c1	i	i	i	34	i
COc1ccc(CC2=C(O)c3ccccc3C(=O)C2=O)cc1	i	i	i	i	i
NC1=NC[C@H](Cc2ccc(O)cc2)N1CC1CCCCC1	i	i	i	i	i
O=C(CSc1nnc(-c2ccc(O)cc2)o1)Nc1ccccc1	i	i	i	14	i
Cc1ccc(S(=O)(=O)N2CCN(C(=O)c3cc(S(=O)(=O)N4CCOCC4)ccc3Cl)CC2)c(C)c1	i	nt	nt	12	i
COc1ccc(C(=O)Nc2ccc(C(=O)Nc3nccs3)cc2)cc1[N+](=O)[O-]	i	i	i	22	i
O=C(Nc1nc(-c2ccccn2)cs1)c1ccco1	i	i	i	i	i
COc1ccc(C(CNC(=O)c2oc3ccc(C)cc3c2C)N2CCCCC2)cc1 (configuration not stated)	i	i	i	i	i
Cn1c(SCC(=O)NC(=O)Nc2ccccc2)nnc1-c1ccncc1	i	i	i	i	i
COc1ccc(Cn2cnc3c4cc(F)ccc4n(C)c3c2=O)cc1	i	i	i	15	i
O=C(COC(=O)Cc1ccccc1[N+](=O)[O-])NNC(=O)c1ccc([N+](=O)[O-])cc1	i	i	i	i	i
Cc1ccc(S(=O)(=O)c2c(C)nn(C(C)(C)C)c2OC(=O)C2CCCC2)cc1	i	i	i	10	i
COc1cc2oc(=O)ccc2cc1-c1c(OC)ccc2ccc(=O)oc12	i	i	i	i	i
COc1cc(C=C2C(=O)OC(C)(C)OC2=O)cc(Cl)c1OCC(=O)Nc1ccccc1	i	i	i	i	i
O=C(NCC(F)(F)F)c1csc([C@@H]2O[C@H](CO)[C@H](O)[C@H](O)[C@H]2O)n1	i	nt	nt	nt	i
CCCN(CCC)S(=O)(=O)c1ccc(C(=O)Nc2nnc(-c3cc(OC)cc(OC)c3)o2)cc1	i	i	i	i	5.5
COc1ccc(S(=O)(=O)NCCS(=O)(=O)N2CCN(c3ccccc3)CC2)cc1	i	i	i	19	i
CCC(=O)c1ccc(OCC(=O)OCC(=O)c2cc(C)n(C)c2C)cc1	i	i	i	13	i
NC(=O)c1cc(-c2csc(NCCc3ccccc3)n2)ccc1O	i	i	i	10.3	i
COc1ccc(OC)c(C(=O)NC(CC(N)=O)c2ccc(NCCOc3ccccc3)c([N+](=O)[O-])c2)c1 (configuration not stated)	i	i	i	i	i
Cc1nc2cc(OC3(C)CCN(Cc4ccc(OC(F)(F)F)cc4)C3)ccc2s1 (configuration not stated)	i	nt	nt	nt	i
COc1cccc2cc(-c3nnc(SCC(=O)Nc4cc(C(F)(F)F)ccc4Cl)n3N)oc12	i	i	i	11	i
COc1cccc(C(=O)Nc2cccc(-c3nnc(-c4ccccc4)o3)c2)c1	i	i	i	i	i
O=C(COC(=O)CCc1nc2ccccc2c(=O)[nH]1)NC(=O)NC1CCCC1	i	i	i	12	i
SMILES	MPTP inh	procasp7 counter	proCasp3 act	GRIN3A LBD mod	aDG glyco act
CCOC(=O)c1sc(Nc2nc3c(F)cccc3s2)cc1C	i	i	i	29	i
Cc1c(C(=O)Nc2ccc(-n3cnnn3)cc2)oc2ccccc12	i	i	i	26.8	i
O=C(CSc1nc2[nH]ncc2c(=O)[nH]1)Nc1ccc(Cl)cc1	i	i	i	25	i
Cn1c(O)c(/C=N/NC(=O)c2cc3ccccc3cc2O)c2ccccc21	i	i	i	21	i
CCCCOc1cccc(-c2cc(C(=O)NNC(=S)NCC)c3ccccc3n2)c1	i	i	i	11	i
CCCNc1c(NS(=O)(=O)c2ccc(NC(=O)CC)cc2)c(=O)oc2ccccc12	i	i	i	i	6.5
CCOC(=O)c1sc(NC(=O)c2sccc2C)cc1C	i	i	i	11	i
CC1CCc2cc(F)ccc2N1C(=O)CSc1nnc2c(n1)[nH]c1ccc(F)cc12 (configuration not stated)	i	i	i	24	i
CCOc1ccc(CCN2C(=S)N([C@@H](CC(C)C)CN3CCC[C@@H]3CN3C(=S)NC[C@@H]3Cc3ccccc3)C[C@@H]2Cc2ccc(O)cc2)cc1	i	nt	nt	nt	i
COc1ccc(CC(=O)N2CCc3cc(OC)c(OC)cc3C2O)cc1OC (configuration not stated)	i	i	i	10	i
CCOc1ccc(-n2c(SCC(=O)Nc3cc(C)on3)nc3c(c2=O)SCC3)cc1	i	i	i	i	i
COc1ccc(C(=O)c2sc3nc(-c4ccccc4)ccc3c2N)cc1	i	i	i	18	i
Cn1c2ccccc2c(=O)c2cc(C#Cc3cccc(N)c3)ccc21	i	i	i	22	i
CCOC(=O)NC(NC(=S)Nc1ccc(OC)cc1)C(Cl)(Cl)Cl (configuration not stated)	i	i	i	i	i
CC1(C(=O)NS(=O)(=O)c2ccc(Cl)cc2)CCN1C(=O)Cc1cccs1 (configuration not stated)	i	nt	nt	nt	i
COc1ccc(-n2c(SCC(=O)N(C)C3CCS(=O)(=O)C3)nc3ccc(O)cc3c2=O)cc1OC (configuration not stated)	i	i	i	13.6	i
CCCCNC(=O)C(Sc1ccccc1)c1ccccc1 (configuration not stated)	i	i	i	i	i
Cc1ccccc1NC(=O)Nc1nnc([C@@H]2C[C@H](O)[C@@H](CO)O2)s1	i	nt	nt	nt	i
O=C(/C=C/c1cccc(F)c1)OCC(=O)N1CCc2ccccc21	i	i	i	i	i
COc1ccc(CN2C(=O)[C@@H]3Cc4c([nH]c5ccccc45)C(C)(C)N3C2=O)cc1	i	i	i	12	i
COc1ccc(N(CC(=O)N/N=C/c2ccc(OC3CSC3)cc2)S(=O)(=O)c2ccccc2)cc1	i	i	i	16.1	i
COCC(=O)N(C)C[C@@H]1Oc2ncc(Br)cc2C(=O)N([C@@H](C)CO)C[C@H]1C	i	nt	nt	nt	i
COc1cc(Nc2ccccc2Cl)c([N+](=O)[O-])nc1[N+](=O)[O-]	i	i	i	11	i
COC(=O)c1cn[nH]c1NC(=S)Nc1ccccc1C	i	i	i	i	i
COc1cccc(Oc2cn[nH]c2-c2ccc(O)cc2O)c1	i	i	i	28.3	i
CC1=C(C(=O)N2CCCCCC2)CC(CC(=O)NCCc2ccccn2)C(=O)N1Cc1ccc(C(C)(C)C)cc1 (configuration not stated)	i	nt	nt	nt	i
CCSc1cc(N2CCCC2)nc(-c2ccc(C)cc2)n1	i	i	i	15	i
O=C(NCC(c1cccs1)N1CCOCC1)c1ccccc1NS(=O)(=O)c1cccc([N+](=O)[O-])c1 (configuration not stated)	i	i	i	i	i
O=C(NCc1cccs1)c1ccc2nc([C@@H]3O[C@H](CO)[C@H](O)[C@H](O)[C@H]3O)[nH]c2c1	i	nt	nt	nt	i
CC(C)n1nnnc1SCC(=O)N1N=C(c2cccs2)CC1c1cccs1 (configuration not stated)	i	i	i	i	i

Screens as filed in PubChem BioAssay.
